Measured values published in article PMC3135172 (Cell, 2011).
One block for each molecule: values may come before it.

Assays:
[1] = system: H4K12ac; assay: Enrichment of H4K12ac in cells cultured in trichostatin A; type: cell-based; settings: Figure S7H
[2] = system: BPTF PHD finger; assay: Binding of short H3K4me3 peptide in the absence of DNA; set-up: species or system human; settings: Figure S2D
[3] = target: BPTF bromodomain (Homo sapiens, UniProt Q12830); type: binding; settings: GST-tagged bromodomain, peptide array on modified cellulose scaffold
How it was run: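 Each acetylated peptide sits on a cellulose membrane, e.g. H4 residues 11–25 carrying a single ε-amine acetyl-lysine. […] Control and replicate blots were run. Spots that stained on the blot were retested for binding in solution.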

[4] = system: PHD-bromo module F154A mutant; assay: FPA of PHD-bromo mutant F154A with histone peptides; type: binding, human; settings: Figure 4B
[5] = system: BPTF bromodomain V108A; assay: ITC of H4K16ac peptide with BPTF bromodomain mutant V108A; type: binding, human; settings: Kd outside of the accurately measurable range, Figure 5D
[6] = system: BPTF bromodomain Y147F; assay: ITC of H4K16ac peptide with BPTF bromodomain mutant Y147F; type: binding, human; settings: Kd outside of the accurately measurable range, Figure 5D
[7] = system: BPTF bromodomain W91A; assay: ITC of H4K16ac peptide with BPTF bromodomain mutant W91A; type: binding, human; settings: not reliably quantifiable, Figure 5E
[8] = system: BPTF bromodomain D101A; assay: ITC of H4K16ac peptide with BPTF bromodomain mutant D101A; type: binding, human; settings: not reliably quantifiable, Figure 5E

Molecule: CC(/C=C/C(=O)NO)=C\[C@@H](C)C(=O)c1ccc(N(C)C)cc1 [trichostatin A]
enrichment of H4K12ac mark [1]: substantial enrichment of the mark

binding of short peptide without DNA [2]: bound effectively in the absence of DNA
Molecule: H3K4me3 peptide: short H3K4me3[1–8] peptide used for the DNA ruler, tested without DNA

Molecule: H4K16ac: histone H4 peptide (residues 11–25 on the array) acetylated on the ε-amine of lysine 16
SPOT blot interaction / staining [3]: reproducible staining
peptide binding to F154A mutant [4]: abolishes bromodomain binding of H4K16ac
H4K16ac binding by V108A bromodomain [5]: modest binding deficits
H4K16ac binding by Y147F bromodomain [6]: modest binding deficits
H4K16ac binding by W91A bromodomain [7]: more severe loss of affinity
H4K16ac binding by D101A bromodomain [8]: more severe loss of affinity

SPOT blot interaction / staining [3]: reproducible staining
Molecule: H4K20ac: histone H4 peptide (residues 11–25 on the array) acetylated on the ε-amine of lysine 20

Molecule: unmodified counterpart: unmodified histone H4 peptide, without acetylation [reference compound]
SPOT blot interaction / staining [3]: displayed no detectable signal above background
